Here are results for 96 compounds from ChEMBL document CHEMBL4513216, “Probing the Open Global Health Chemical Diversity Library for Multistage-Active Starting Points for Next-Generation Antimalarials” (ACS Infect Dis, 2020).

The series in a line: Toxicity liver stage against HepG2, at 10uM. Format: cell-based. Details: test concentration 10 uM, cell line HepG2-A16-CD81EGFP. The settings on record: human, HepG2-A16-CD81EGFP cells; read-out: INHIBITION
In outline: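 Uninfected HepG2-A16-CD81EGFP cells, 3 × 10^3 per well, 1536-well, plated on prespotted compound at 10 μM final, parasite-free screening media added to match infected plates; puromycin 10 μM positive, DMSO 0.5% negative; run in parallel with 48 h PbLuc assay at 37 °C, 5% CO2; viability by CellTiter-Glo luminescence, normalized to controls.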
Consider `CC(=O)N1CCC[C@@H](NCc2c[nH]c3ccccc23)[C@@H]1c1ccc(C)s1`, for which the cytotoxicity at 10 µM was -39%. To `CCc1nnc(C2Cc3ccccc3CN2Cc2ncc(Cl)n2C)o1` (stereo unspecified) belongs 12.5%; to `N#Cc1cn[nH]c1NCc1cc(Cl)cc(Cl)c1O`, 19.1%; to `O=S(=O)(Nc1cnn(C2CCOCC2)c1)c1ccc(Br)cc1`, 5.05%. Under `CC(=O)N1CCCC1c1cccc(Cc2ccccc2Cl)n1` (stereo unspecified) stands 1.58%; under `COCCNC(=O)c1cc(-n2cccc2)ccc1Cl`, -3.45%. Turning to `COc1cccc(CCC(=O)Nc2cnc3c(c2)c(C)nn3C)c1OC`, the cytotoxicity at 10 µM was 1.67%.

Turning to `CCc1nnc(CN2CCC(C3CCCCCN3C(=O)C3CC3)CC2)o1` (stereo unspecified), the cytotoxicity at 10 µM is -49.7%. To `CC(=O)NCCc1ccc(S(=O)(=O)N(C)C(C)C(C)(C)C)s1` (stereo unspecified) belongs -3.58%; to `CNC(=O)[C@@H](c1ccccc1OC)N1CCC[C@H]1C(=O)NCCN(C)C`, -5.12%.

For the compound `O=C(c1ccc(Br)o1)N1CCN(Cc2ccc(OC(F)(F)F)cc2)CC1`, the cytotoxicity at 10 µM was determined as 21.7%. To `CN(C)C(=O)CN1C[C@H]2CC[C@@H](C1)N(Cc1cc(F)ccc1F)C2` belongs -24%. For `Cc1ccc(Cn2c(=O)[nH]c3cccnc3c2=O)cc1`, the cytotoxicity at 10 µM stood at 1.61%.

On to `CC(C)(C)c1nccc(C2(c3ccccc3Cl)CCNCC2)n1`, for which the cytotoxicity at 10 µM was -1.15%. Under `Cc1cnn(CC2CCCCN2C(=O)Cc2cn3ccsc3n2)c1` (stereo unspecified) stands -5.5%; under `CC(NC(=O)CCn1c(=O)oc2ccccc21)c1ccccn1` (stereo unspecified), -3.34%. Under `CN(C(=O)CN1CCOC(Cn2cccn2)C1)c1nccs1` (stereo unspecified) stands -14.2%. Under `COc1ccc(CN(CC2CCCO2)c2nc3c(s2)c(C)nn3C)cc1` (stereo unspecified) stands 11.4%. `COc1ccnc(N2CCN(C(C)c3nc(C)no3)CC2)n1` (stereo unspecified): the cytotoxicity at 10 µM is -1.33%. Under `N#Cc1ccc(S(=O)(=O)NC(=O)C2CC2)c(C(F)(F)F)c1` stands -11.1%; under `O=c1[nH]cc(N2CCOCC2)c(=O)[nH]1`, 6.36%. Take `Cn1ccc(C(=O)N2CCCC(CNS(C)(=O)=O)C2)cc1=O` (stereo unspecified): the cytotoxicity at 10 µM was 0.193%.

Regarding `Cc1ccnc(C2CCN(C(=O)CCn3ncc4ccccc43)C2)n1` (stereo unspecified), the cytotoxicity at 10 µM is -22.3%.

Take `CCc1nc(C2CCCN2Cc2cnc(C)cn2)no1` (stereo unspecified): the cytotoxicity at 10 µM was -14.6%. Under `CC(C)c1cc(C(=O)N2CCN(CC3CC3)[C@@H]3CS(=O)(=O)C[C@@H]32)no1` stands -2.19%; under `O=C(c1cnc2ccc(Cl)cc2c1NCc1ccco1)N1CCCCC1`, 4.38%. As to `Cc1nnc(CSCc2ccc(OCC(F)(F)F)nc2)o1`, the cytotoxicity at 10 µM was 2.49%. Consider `O=C(CCn1ncc2c(Cl)cccc21)NCCCO`, for which the cytotoxicity at 10 µM turned out to be 7.63%. With `COc1cccc(CCC(=O)N2CCCC(n3cc(C)cn3)C2)c1` (stereo unspecified), the cytotoxicity at 10 µM was 4.28%. For `CCc1ccc(CN2CCN(c3cccc(OC)c3)C(=O)C2)nc1`, the cytotoxicity at 10 µM turned out to be 1.76%. In the case of `Cn1ccnc1-c1nc2cc(S(=O)(=O)N3CCCC3)ccc2n1C`, the cytotoxicity at 10 µM was 5.05%. Under `CSc1ccc(-c2nc(CN3CCCC(CNC(C)=O)C3)c(C)o2)cc1` (stereo unspecified) stands 2.32%. Under `COC1CCN(c2ccc(NC(=O)Cn3cccc3)cc2)CC1` stands 2.99%. With `Cc1cnn(CC2CCCN2C(=O)c2cc(C)no2)c1` (stereo unspecified), the cytotoxicity at 10 µM was -0.194%. Under `Cc1cncc(C(=O)N2C[C@@H](C(=O)O)[C@H](C(C)C)C2)c1` stands -4.31%; under `Cc1ccc(C2CCCN(C(=O)c3cnn(C)c3)C2)nc1` (stereo unspecified), -25.8%. `Cc1nnc(SCCC(=O)N(C)Cc2ccc(Cl)s2)[nH]1`: the cytotoxicity at 10 µM was 14.4%.

Take `O=C1CC(c2ccccc2Br)c2sc(N3CCOCC3)nc2N1` (stereo unspecified): the cytotoxicity at 10 µM worked out at 9.4%. To `OC1(CN2CCCC2)CCCN(c2ncnc3[nH]cnc23)C1` (stereo unspecified) belongs 11.3%. Under `CCCNC(=O)NC(=O)CN1CCN(Cc2nccn2CC)CC1` stands -14.3%. Turning to `CC1CCN(CCNC(=O)c2cncnc2C(C)C)CC1`, the cytotoxicity at 10 µM is -12%. In the case of `COc1cccc(OC)c1CN1CC(O)CN(S(C)(=O)=O)CC1=O` (stereo unspecified), the cytotoxicity at 10 µM was -82.6%. Under `Cc1ccc(CCNC(=O)CC2COCCN2S(=O)(=O)N(C)C)o1` (stereo unspecified) stands 3.39%; under `Cc1cccc(-c2ccc(C(=O)NCC3CCOC3)c(=O)[nH]2)c1` (stereo unspecified), -9.66%. To `COc1ccc(-c2noc(C(=O)NCCN3CCCCC3)n2)cc1OC` belongs -6.24%. Under `COCCN(C)CCN1CC2(CCN(C3CCCOC3)CC2)OC1=O` (stereo unspecified) stands -11%; under `CSc1nccn1-c1cccc(C(=O)NCCN2CCS(=O)(=O)CC2)c1`, -3.97%. Consider `CC(C)N1CCO[C@H]2CN(C(=O)Cc3ccsc3)C[C@H]21`, for which the cytotoxicity at 10 µM was 11.4%. Under `N#CC1(C(=O)N2CCOC(c3ccc(Cl)cc3)C2)CCCC1` (stereo unspecified) stands 1.36%; under `CN1N=C(C(=O)NCCc2csc(-c3ccccc3)n2)CCC1=O`, 0.621%; under `c1cnc(NCc2nnn3c2CN(CC2CC2)CCC3)nc1`, -0.536%. To `CCN(Cc1ccco1)C(=O)C1=NN(c2ccccc2)C(=O)CN1` belongs 6.35%; to `N#Cc1cccc(NC2CC(=O)N(C3Cc4ccccc4C3)C2)n1` (stereo unspecified), -141%; to `CC(C)[C@H]1CN(C2Cc3ccccc3C2)C[C@@H]1NS(C)(=O)=O`, -16%. With `COc1ccc2[nH]cc(C3CCN(CCC(N)=O)CC3)c2c1`, the cytotoxicity at 10 µM is -1.22%.

Turning to `Cc1ccc(Br)cc1S(=O)(=O)NCCc1nnc[nH]1`, the cytotoxicity at 10 µM is -5.89%. To `CCOCC1CC2(CCN(C(=O)c3ccc4ccccc4n3)CC2)CO1` (stereo unspecified) belongs 3.79%.

Regarding `COC(=O)[C@@H]1Cc2ncn(C)c2CN1S(=O)(=O)c1ccc(Cl)cc1`, the cytotoxicity at 10 µM is 4.67%.

With `c1ccc(C[C@H]2CN(C3CCOCC3)CC[C@H]2OCC2CC2)cc1`, the cytotoxicity at 10 µM is 0.994%.

Take `Cc1ccc(NC(=O)CNc2ccn(CC(N)=O)n2)c(Cl)c1`: the cytotoxicity at 10 µM amounted to 4.44%. For `Cc1cc(N2CCC3(CCC(=O)N(CC4CC4)C3)CC2)ncn1`, the cytotoxicity at 10 µM is -7.8%. To `CCc1nccn1C1CCCN(C(=O)CCOCC(F)(F)F)C1` (stereo unspecified) belongs -9.39%; to `CCOc1ccc2nc(NC(=O)c3c(C(=O)O)cnn3C)sc2c1`, 6.47%; to `Cc1cnn(CC2CN(CCS(=O)(=O)c3ccccc3)CCO2)c1` (stereo unspecified), -3.08%.

For `CC(CNC(=O)c1cccc(-n2cccn2)c1)Cn1ccnc1` (stereo unspecified), the cytotoxicity at 10 µM came to 0.335%. With `Cc1nn(C)c(C)c1CCC(=O)Nc1cn(C)c(=O)n(C)c1=O`, the cytotoxicity at 10 µM stood at 20.6%. Under `Cc1nc(C)n(CC2CCCN2CCOc2ccccc2F)n1` (stereo unspecified) stands -3.21%; under `CCOc1cc(CN(C)CCCO)ccc1OC(F)F`, -14.1%; under `O=C(NCC1Cn2nnc(-c3ccsc3)c2CO1)c1ccc[nH]1` (stereo unspecified), 2.28%. To `CCCc1nc(C)cc(N2CCC3(CCC(=O)N(CC(N)=O)C3)CC2)n1` belongs -8.38%. Under `COc1ccc([C@@H]2CN(C(=O)Cc3cccs3)C[C@H]2NC(C)=O)cc1` stands -1.16%.

Regarding `COCCC1(C(=O)O)CCCN(CCc2ccccc2)C1` (stereo unspecified), the cytotoxicity at 10 µM stood at 10.6%. Take `CC(C)(C)OC(=O)N1CCN(C(=O)c2cnn3c2OCCC3)CC1`: the cytotoxicity at 10 µM was -2%. To `Cc1cc(NC(=O)CN(C)C2CCCN(c3cccnn3)C2)n(C)n1` (stereo unspecified) belongs -12.4%; to `O=C(CC1CC1)NC[C@]12COC[C@H]1CN(c1ncc(F)cn1)C2`, -141%; to `Cc1ccc(OCCN(C)S(=O)(=O)c2cnn(C)c2)cc1`, 0.821%. To `COc1ccc(Cl)cc1C(=O)N1C[C@@H](NC(=O)N(C)C)[C@H](C(C)C)C1` belongs -1.41%; to `COCc1noc(-c2ccc(N3CCCC3c3nccs3)nc2)n1` (stereo unspecified), 7.12%.

For `CCN(Cc1ccc(C#N)cc1F)C(=O)C(C)(C)C`, the cytotoxicity at 10 µM was 5.73%.

As to `CCOc1ccc(C(=O)N2CCCC2c2c(C)nn(C)c2Cl)cn1` (stereo unspecified), the cytotoxicity at 10 µM was -12.4%. Regarding `COC(=O)c1ccc(NC(C)c2ccc3c(c2)CC(=O)N3)nn1` (stereo unspecified), the cytotoxicity at 10 µM came out at 3.82%. Turning to `Cc1nc(C)n(CC2CCCN2Cc2cn(-c3ccccc3)nn2)n1` (stereo unspecified), the cytotoxicity at 10 µM turned out to be 3.87%. To `NS(=O)(=O)CCNC(=O)c1nnn(-c2ccccc2)c1C1CC1` belongs -12.2%; to `CN1CCCC1CNC(=O)CCCOCc1ccccc1` (stereo unspecified), -5.59%; to `CCn1cnnc1C1CCN(C(=O)c2cnc(C3CC3)s2)CC1`, -7.59%. To `CCS(=O)(=O)CCSc1ccc(Br)cc1` belongs -7%; to `CCN(CC)C(=O)c1ccc(CNc2ncc(C#N)cc2Cl)cc1`, 5.87%. To `Cc1ccc(N2CC[C@H]3OCC[C@@]3(C(=O)NC(C)C)C2)nn1` belongs -11.7%; to `O=C(c1ccnnc1)N1CCc2onc(CN3CCCC3)c2C1`, 7.31%; to `Cc1ccc(C)c(-n2ncc(C(=O)N(C)CCc3ccccn3)c2N)c1`, -1.57%.

For the compound `OCCN1CCN(Cc2cn(-c3ccccc3)nn2)CC1`, the cytotoxicity at 10 µM turned out to be 1.42%.

For the compound `Cc1noc(C)c1C(=O)NCC(C)N(C)C` (stereo unspecified), the cytotoxicity at 10 µM is -8.4%. Under `Cc1cccc(CN2CCN(C(=O)c3ccc(C)[nH]c3=O)CC2)c1` stands 12.8%; under `CCCN1CCN(C(=O)c2ccc(Cl)cn2)[C@H]2CS(=O)(=O)C[C@H]21`, -4.15%.

For the compound `Cc1ccc(CN2CCC3(CCN(c4cnn(C)c4)C3=O)C2)s1` (stereo unspecified), the cytotoxicity at 10 µM is -70%. As to `COC(=O)c1cccc(S(=O)(=O)N2CSCC2C(=O)N(C)C2CC2)c1` (stereo unspecified), the cytotoxicity at 10 µM came to 5.15%.
